The source made the active and inactive calls. The calls are words filed in the database; no cut-off is given here.
What was measured:
[1] = target: Voltage-gated inwardly rectifying potassium channel KCNH2 (Homo sapiens, UniProt Q12809); assay: Displacement of [3H]-astemizole from human ERG expressed in HEK293 cells after 60 mins by scintillation counting analysis; type: cell-based
Rattus norvegicus [2] = assay: Wake-promoting activity in Sprague-Dawley rat assessed as increase in time spent awake at 10 mg/kg, sc administered during light sleep phase measured over first 6 hrs post-treatment; type: functional
Procedure, shortened: (§1)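 Rats treated during the light sleep phase. Time awake, NREM and REM sleep duration scored over the first 6 h post-treatment.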

[3] = Volume of distribution at steady state in Sprague-Dawley rat; type: ADME, organism-based; conditions: in vivo, read-out: Vdss
Rattus norvegicus [4] = assay: Toxicity in rat assessed as decrease in locomotor activity at 250 mg/kg, po administered up to 28 days; type: organism-based; conditions: in vivo, 672 h
Procedure, shortened: (§2)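 Rats dosed orally at up to 250 mg/kg daily for up to 28 days. Monitored for clinical signs (salivation, activity), body weight, food consumption and clinical pathology; NOAEL derived.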

Rattus norvegicus [5] = assay: Toxicity in Sprague-Dawley rat assessed as effect on rapid eye movement sleep at 10 mg/kg, sc administered during light sleep phase measured over first 6 hrs post-treatment; type: organism-based; conditions: in vivo
Homo sapiens [6] = species: Homo sapiens; assay: Toxicity in human assessed as insomnia; type: organism-based; conditions: in vivo
Cytochrome P450 1A2 = target: T1, Cytochrome P450 1A2 (Homo sapiens, UniProt P05177); assay: Inhibition of CYP1A2 (unknown origin); type: ADME
T1 sequence (P05177 whole entry): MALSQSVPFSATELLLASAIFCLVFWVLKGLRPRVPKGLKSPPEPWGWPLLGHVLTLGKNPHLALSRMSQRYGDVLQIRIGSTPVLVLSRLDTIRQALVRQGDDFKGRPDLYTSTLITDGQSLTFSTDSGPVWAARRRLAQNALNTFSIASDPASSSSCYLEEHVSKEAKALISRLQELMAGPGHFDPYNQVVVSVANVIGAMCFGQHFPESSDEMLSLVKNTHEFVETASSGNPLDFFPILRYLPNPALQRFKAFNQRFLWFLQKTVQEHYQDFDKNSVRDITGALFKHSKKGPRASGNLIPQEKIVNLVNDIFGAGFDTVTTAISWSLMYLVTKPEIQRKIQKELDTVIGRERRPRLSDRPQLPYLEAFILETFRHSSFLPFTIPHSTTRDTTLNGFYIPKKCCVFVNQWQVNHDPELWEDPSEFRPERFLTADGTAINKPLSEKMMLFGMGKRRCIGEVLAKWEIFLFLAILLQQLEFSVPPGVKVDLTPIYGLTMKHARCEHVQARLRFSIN
Procedure, shortened: (§3)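 CYP1A2, 2C9, 2C19, 2D6 and 3A4 inhibition measured and reported as IC₅₀ (μM).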

Rattus norvegicus [7] = assay: Toxicity in rat assessed as decrease in food consumption at 250 mg/kg, po administered up to 28 days; type: organism-based; conditions: in vivo, 672 h; procedure, shortened: as §2
Rattus norvegicus [8] = assay: Toxicity in rat assessed as clinical pathology alteration at 250 mg/kg, po administered up to 28 days; type: organism-based; conditions: in vivo, 672 h; procedure, shortened: as §2
Cytochrome P450 2C9 = Cytochrome P450 2C9 (Homo sapiens, UniProt P11712); assay: Inhibition of CYP2C9 (unknown origin); type: ADME; procedure, shortened: as §3
Cytochrome P450 2C9, sequence (P11712 whole entry): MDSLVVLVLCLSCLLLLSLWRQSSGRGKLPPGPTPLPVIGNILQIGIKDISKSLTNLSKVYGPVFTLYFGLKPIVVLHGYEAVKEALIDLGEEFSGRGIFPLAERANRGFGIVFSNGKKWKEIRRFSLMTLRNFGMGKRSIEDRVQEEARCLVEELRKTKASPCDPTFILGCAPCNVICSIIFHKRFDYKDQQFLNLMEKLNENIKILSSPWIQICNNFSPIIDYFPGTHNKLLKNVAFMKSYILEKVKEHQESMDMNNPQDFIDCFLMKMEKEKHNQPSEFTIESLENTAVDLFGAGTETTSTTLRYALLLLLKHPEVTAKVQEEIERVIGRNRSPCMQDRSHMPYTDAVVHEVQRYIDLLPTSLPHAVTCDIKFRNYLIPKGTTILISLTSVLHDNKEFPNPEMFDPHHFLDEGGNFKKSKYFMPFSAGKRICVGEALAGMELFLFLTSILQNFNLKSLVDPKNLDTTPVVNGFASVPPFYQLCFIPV

Cytochrome P450 2D6 = Cytochrome P450 2D6 (Homo sapiens, UniProt P10635); assay: Inhibition of CYP2D6 (unknown origin); type: ADME; procedure, shortened: as §3
Cytochrome P450 2D6, sequence (P10635 whole entry): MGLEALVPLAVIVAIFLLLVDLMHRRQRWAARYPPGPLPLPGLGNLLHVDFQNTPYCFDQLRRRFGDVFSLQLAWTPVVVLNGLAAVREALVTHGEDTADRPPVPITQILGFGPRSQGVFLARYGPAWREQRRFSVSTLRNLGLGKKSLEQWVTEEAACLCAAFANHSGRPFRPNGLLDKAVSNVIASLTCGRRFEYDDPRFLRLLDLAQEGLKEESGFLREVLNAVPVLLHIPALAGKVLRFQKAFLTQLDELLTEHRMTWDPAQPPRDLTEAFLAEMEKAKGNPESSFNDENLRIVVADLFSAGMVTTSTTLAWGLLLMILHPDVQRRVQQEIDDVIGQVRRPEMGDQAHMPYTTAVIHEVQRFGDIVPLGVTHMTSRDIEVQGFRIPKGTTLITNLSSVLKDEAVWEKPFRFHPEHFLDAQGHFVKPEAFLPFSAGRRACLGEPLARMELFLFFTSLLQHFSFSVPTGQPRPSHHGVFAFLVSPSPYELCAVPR

Rattus norvegicus [9] = assay: Toxicity in Sprague-Dawley rat assessed as increase in locomotor activity at 10 mg/kg, sc; type: organism-based; conditions: in vivo
Histamine H3 receptor = Histamine H3 receptor (Homo sapiens, UniProt Q9Y5N1); assay: Displacement of N-[3H]methylhistamine from human histamine H3 receptor expressed in human SK-N-MC cells after 45 mins; type: cell-based
Histamine H3 receptor, sequence (Q9Y5N1 whole entry): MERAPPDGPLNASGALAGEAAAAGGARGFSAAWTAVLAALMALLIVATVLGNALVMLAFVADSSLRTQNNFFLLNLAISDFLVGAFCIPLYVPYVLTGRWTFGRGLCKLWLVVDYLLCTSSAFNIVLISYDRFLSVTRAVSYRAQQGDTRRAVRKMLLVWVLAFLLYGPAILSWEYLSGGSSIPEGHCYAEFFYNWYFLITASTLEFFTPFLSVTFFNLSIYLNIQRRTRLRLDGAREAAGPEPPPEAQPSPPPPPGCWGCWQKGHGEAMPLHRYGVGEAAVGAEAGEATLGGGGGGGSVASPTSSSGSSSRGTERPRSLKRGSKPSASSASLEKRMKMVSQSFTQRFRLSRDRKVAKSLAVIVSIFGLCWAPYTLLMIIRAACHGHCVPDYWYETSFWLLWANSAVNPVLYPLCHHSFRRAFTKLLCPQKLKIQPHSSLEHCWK

[10] = Half life in Sprague-Dawley rat at 1 mg/kg, iv; type: ADME, organism-based; conditions: in vivo
Mus musculus = species: Mus musculus; assay: Toxicity in mouse; type: organism-based; conditions: in vivo
Rattus norvegicus [11] = assay: Toxicity in rat assessed as induction of mild and sporadic salivation at 250 mg/kg, po administered up to 28 days; type: organism-based; conditions: in vivo, 672 h; procedure, shortened: as §2
[12] = target: Voltage-gated L-type calcium channel (Rattus norvegicus, UniProt P22002+Q02485+P27732); assay: Binding affinity to rat L-type calcium channel at 1 uM
[13] = Drug uptake in Sprague-Dawley rat brain at 3 mg/kg, po measured at 1 hr; type: ADME, organism-based; conditions: read-out: Drug uptake
Procedure, shortened: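 Rats dosed orally at 3 mg/kg. Brain drug concentration (μM) measured at 1 h post-dose.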

[14] = Apparent permeability across basolateral to apical side in human Caco2 cells at 10 uM […] by LC/MS/MS analysis; type: ADME, cell-based; conditions: Caco-2
Procedure, shortened: (§4)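 Caco-2 monolayer permeability measured in both directions, apical-to-basolateral and basolateral-to-apical. Reported as P_app (×10−⁶ cm/s), given as A−B/B−A pairs.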

[15] = Elimination half life in human at 2 mg; type: ADME, organism-based; conditions: in vivo, read-out: beta t1/2 (converted)
Procedure, shortened: (§5)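 Mean elimination half-life determined in human dose groups receiving 2 mg and 5 mg.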

[16] = Elimination half life in human at 5 mg; type: ADME, organism-based; conditions: in vivo, read-out: beta t1/2 (converted); procedure, shortened: as §5
Rattus norvegicus [17] = assay: Ex vivo histamine H3 receptor occupancy in Sprague-Dawley rat striatum at 3 mg/kg, po measured at 1 hr by autoradiographic analysis; type: functional
Procedure, shortened: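 After a 3 mg/kg oral dose in rats, ex vivo H3 receptor occupancy was determined by autoradiography at 1 h. Values are mean ± SD.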

[18] = Toxicity in po dosed rat administered up to 28 days; type: organism-based; conditions: in vivo; procedure, shortened: as §2
[19] = Apparent permeability across apical to basolateral side in human Caco2 cells at 10 uM after 60 mins by LC/MS/MS analysis; type: ADME, cell-based; conditions: Caco-2; procedure, shortened: as §4
Cytochrome P450 3A4 = Cytochrome P450 3A4 (Homo sapiens, UniProt P08684); assay: Inhibition of CYP3A4 (unknown origin); type: ADME; procedure, shortened: as §3
Cytochrome P450 3A4, sequence (P08684 whole entry): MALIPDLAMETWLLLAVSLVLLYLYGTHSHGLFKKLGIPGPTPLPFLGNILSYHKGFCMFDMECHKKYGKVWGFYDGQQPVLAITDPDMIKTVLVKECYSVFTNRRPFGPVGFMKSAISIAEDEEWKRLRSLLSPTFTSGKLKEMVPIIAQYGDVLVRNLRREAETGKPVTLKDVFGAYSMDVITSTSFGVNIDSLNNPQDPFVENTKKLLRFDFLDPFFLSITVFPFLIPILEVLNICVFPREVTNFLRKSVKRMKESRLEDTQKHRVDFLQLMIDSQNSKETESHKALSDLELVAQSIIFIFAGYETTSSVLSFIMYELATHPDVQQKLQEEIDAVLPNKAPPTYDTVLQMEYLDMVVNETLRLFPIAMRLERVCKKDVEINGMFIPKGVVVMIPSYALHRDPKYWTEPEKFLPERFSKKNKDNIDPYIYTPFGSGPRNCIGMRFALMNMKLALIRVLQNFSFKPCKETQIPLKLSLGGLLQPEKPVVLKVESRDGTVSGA

Rattus norvegicus [20] = assay: Wake-promoting activity in Sprague-Dawley rat assessed as decrease in non-rapid eye movement sleep duration at 10 mg/kg, sc administered during light sleep phase measured over first 6 hrs post-treatment; type: functional, organism-based; procedure, shortened: as §1
[21] = Metabolic stability in human liver microsomes assessed as compound remaining at 1 uM after 15 mins; type: ADME; conditions: read-out: Stability
Procedure, shortened: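 Compound incubated with human liver microsomes for 15 min. Read-out is percent parent remaining.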

[22] = Oral bioavailability in Sprague-Dawley rat at 10 mg/kg; type: ADME, organism-based; conditions: in vivo
Cytochrome P450 2C19 = Cytochrome P450 2C19 (Homo sapiens, UniProt P33261); assay: Inhibition of CYP2C19 (unknown origin); type: ADME; procedure, shortened: as §3
Cytochrome P450 2C19, sequence (P33261 whole entry): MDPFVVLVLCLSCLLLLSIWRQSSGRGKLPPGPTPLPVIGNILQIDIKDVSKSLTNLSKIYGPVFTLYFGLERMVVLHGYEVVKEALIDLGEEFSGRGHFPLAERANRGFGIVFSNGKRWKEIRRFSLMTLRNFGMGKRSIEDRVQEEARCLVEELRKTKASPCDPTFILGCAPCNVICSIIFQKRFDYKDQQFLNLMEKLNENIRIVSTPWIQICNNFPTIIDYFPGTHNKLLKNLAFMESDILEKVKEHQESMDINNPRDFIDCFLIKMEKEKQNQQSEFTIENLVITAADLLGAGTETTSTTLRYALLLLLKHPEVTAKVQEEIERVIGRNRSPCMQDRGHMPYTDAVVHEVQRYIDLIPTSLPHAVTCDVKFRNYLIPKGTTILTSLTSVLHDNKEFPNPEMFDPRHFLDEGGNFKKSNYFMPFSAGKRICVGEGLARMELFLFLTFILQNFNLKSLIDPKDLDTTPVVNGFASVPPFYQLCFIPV

Canis familiaris [23] = assay: Toxicity in dog at 10 to 75 mg/kg/day administered for 5 days; type: organism-based, Canis lupus familiaris; conditions: in vivo, 120 h
Rattus norvegicus [24] = assay: Toxicity in rat assessed as decrease in body weight at 250 mg/kg, po administered up to 28 days; type: organism-based; conditions: in vivo, 672 h; procedure, shortened: as §2
[25] = Plasma protein binding in human; type: ADME, cell-free; conditions: read-out: PPB (converted)
[26] = Clearance in Sprague-Dawley rat; type: ADME, organism-based; conditions: in vivo
Homo sapiens [27] = species: Homo sapiens; assay: Ex vivo histamine H3 receptor occupancy in human assessed as plasma concentration required to cause maximal receptor occupancy; type: functional
Rattus norvegicus [28] = species: Rattus norvegicus; assay: Toxicity in rat assessed as phospholipidosis; conditions: in vivo
Rattus norvegicus [29] = species: Rattus norvegicus; assay: Toxicity in rat assessed as phospholipidosis; type: organism-based; conditions: in vivo
[30] = Tmax in po dosed human; type: ADME, organism-based; conditions: in vivo
Procedure, shortened: (§6)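 Humans given single oral doses. Time to peak plasma concentration and mean t1/2 were determined across the dose range (10–400 mg).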

[31] = Inhibition of CYP450 in human liver microsomes; type: ADME
Canis familiaris [32] = species: Canis familiaris; assay: Toxicity in dog assessed as phospholipidosis; type: organism-based, Canis lupus familiaris; conditions: in vivo
Rattus norvegicus [33] = assay: Ex vivo histamine H3 receptor occupancy in Sprague-Dawley rat striatum assessed as maximum plasma concentration required to cause >80% receptor occupancy at 10 mg/kg, sc; type: functional
Procedure, shortened: (§7)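 Ex vivo H3 receptor occupancy measured after 10 mg/kg subcutaneous dosing in rats. Plasma Cmax was determined in parallel.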

[34] = Half life in human; type: ADME, organism-based; conditions: in vivo; procedure, shortened: as §6
[35] = Metabolic stability in Sprague-Dawley rat liver microsomes assessed as compound remaining at 1 uM after 15 mins; type: ADME; conditions: read-out: Stability
Procedure, shortened: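 Rat liver microsomes incubated with compound for 15 min. Stability expressed as percent of parent remaining.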

Rattus norvegicus [36] = assay: Ex vivo histamine H3 receptor occupancy in Sprague-Dawley rat striatum at 10 mg/kg, sc by autoradiographic analysis; type: functional; procedure, shortened: as §7

Voltage-gated inwardly rectifying potassium channel KCNH2, sequence (Q12809 whole entry): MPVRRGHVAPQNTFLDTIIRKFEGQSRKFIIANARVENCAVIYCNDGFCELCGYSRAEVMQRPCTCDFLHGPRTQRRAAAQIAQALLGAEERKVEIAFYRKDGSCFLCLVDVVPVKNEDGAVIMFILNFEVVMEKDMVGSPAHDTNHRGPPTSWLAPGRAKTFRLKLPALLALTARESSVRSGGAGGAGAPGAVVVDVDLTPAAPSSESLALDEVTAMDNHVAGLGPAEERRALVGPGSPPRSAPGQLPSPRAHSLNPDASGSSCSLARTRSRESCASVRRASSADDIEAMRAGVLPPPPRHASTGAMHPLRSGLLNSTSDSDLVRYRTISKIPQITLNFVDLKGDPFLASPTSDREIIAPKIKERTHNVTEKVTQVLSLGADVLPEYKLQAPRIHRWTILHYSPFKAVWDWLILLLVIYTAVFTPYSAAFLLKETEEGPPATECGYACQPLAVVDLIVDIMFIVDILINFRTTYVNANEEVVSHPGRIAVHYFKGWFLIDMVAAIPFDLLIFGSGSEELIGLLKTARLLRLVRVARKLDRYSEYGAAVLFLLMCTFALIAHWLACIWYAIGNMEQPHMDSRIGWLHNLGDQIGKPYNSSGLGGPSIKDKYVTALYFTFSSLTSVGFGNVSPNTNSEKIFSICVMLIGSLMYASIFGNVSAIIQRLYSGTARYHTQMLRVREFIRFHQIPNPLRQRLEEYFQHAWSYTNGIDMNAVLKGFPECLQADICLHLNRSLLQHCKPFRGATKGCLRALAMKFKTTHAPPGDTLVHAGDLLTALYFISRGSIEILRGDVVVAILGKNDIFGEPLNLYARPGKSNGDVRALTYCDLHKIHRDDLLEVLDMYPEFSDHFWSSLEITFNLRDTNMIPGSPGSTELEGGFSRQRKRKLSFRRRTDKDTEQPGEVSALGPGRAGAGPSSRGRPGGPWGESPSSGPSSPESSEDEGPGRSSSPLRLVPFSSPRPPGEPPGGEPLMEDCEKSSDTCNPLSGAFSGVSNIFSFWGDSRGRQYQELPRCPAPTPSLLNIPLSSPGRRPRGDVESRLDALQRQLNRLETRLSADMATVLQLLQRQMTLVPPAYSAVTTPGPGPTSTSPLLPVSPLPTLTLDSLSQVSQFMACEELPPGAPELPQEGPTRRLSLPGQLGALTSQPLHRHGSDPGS

CC(C)N1CCN(C(=O)c2ccc(CN3CCOCC3)cc2)CC1.O=C(O)/C=C\C(=O)O
IC50 [1]: > 10 µM
Time (Rattus norvegicus [2]): 1 h
Vd [3]: 3.6 L/kg
Activity (Rattus norvegicus [4]): Toxic
Activity (Rattus norvegicus [5]): Non-toxic
Activity (Homo sapiens [6]): Toxic
IC50 (Cytochrome P450 1A2): > 40 µM
Activity (Rattus norvegicus [7]): Toxic
Activity (Rattus norvegicus [8]): Toxic
IC50 (Cytochrome P450 2C9): > 40 µM
IC50 (Cytochrome P450 2D6): > 40 µM
Activity (Rattus norvegicus [9]): Non-toxic
Ki (Histamine H3 receptor): 2.5 nM
half-life [10]: 192 min
Activity (Mus musculus): Non-toxic
Activity (Rattus norvegicus [11]): Toxic
Activity [12]: Not Active
concentration at 1 h [13]: 5370 nM
Papp B→A at 10 µM [14]: 20.9 ×10⁻⁶ cm/s
half-life [15]: 2950 min
half-life [16]: 2.34 days
Occ (Rattus norvegicus [17]): 86%
NOAEL at 672 h [18]: 25 mg/kg/day
Papp A→B at 1 h, 10 µM [19]: 22.4 ×10⁻⁶ cm/s
IC50 (Cytochrome P450 3A4): > 40 µM
Activity (Rattus norvegicus [20]): Active
remaining at 0.25 h, 1 µM [21]: 65%
bioavailability [22]: 62%
IC50 (Cytochrome P450 2C19): > 40 µM
Activity (Canis familiaris [23]): Non-toxic
Activity (Rattus norvegicus [24]): Toxic
fraction unbound [25]: 0.876
clearance [26]: 12.8 mL/min/kg

Cl.O=C(c1ccc(CN2CCOCC2)cc1)N1CCN(C2CC2)CC1
Activity (Homo sapiens [27]): 200 ng/mL
IC50 [1]: > 10 µM
Vd [3]: 1.7 L/kg
Activity (Rattus norvegicus [28]): Non-toxic
Activity (Rattus norvegicus [29]): Non-toxic
Tmax [30]: 30 min
inhibition (INH) [31]: Not Active
Activity (Canis familiaris [32]): Non-toxic
half-life [10]: 54 min
Activity [12]: Not Active
concentration at 1 h [13]: 2540 nM
Activity (Rattus norvegicus [33]): 1933 ng/mL
half-life [34]: 834 min
Papp B→A at 10 µM [14]: 37.8 ×10⁻⁶ cm/s
Occ (Rattus norvegicus [17]): 58%
remaining at 0.25 h, 1 µM [35]: 44.1%
Papp A→B at 1 h, 10 µM [19]: 108 ×10⁻⁶ cm/s
Occ (Rattus norvegicus [36]): >80%
remaining at 0.25 h, 1 µM [21]: 96.1%
bioavailability [22]: 112%
clearance [26]: 21.6 mL/min/kg

CC(C)N1CCN(C(=O)c2ccc(CN3CCCCC3)cc2)CC1
IC50 [1]: > 30 µM
Vd [3]: 39.4 L/kg
half-life [10]: 1200 min
Activity [12]: Not Active
concentration at 1 h [13]: 480 nM
Papp B→A at 10 µM [14]: 14.8 ×10⁻⁶ cm/s
Occ (Rattus norvegicus [17]): 90%
Papp A→B at 1 h, 10 µM [19]: 12.4 ×10⁻⁶ cm/s
bioavailability [22]: 52%
clearance [26]: 26.1 mL/min/kg

Reference: ChEMBL document CHEMBL3576859, “Novel benzamide-based histamine h3 receptor antagonists: the identification of two candidates for clinical development” (ACS Med Chem Lett, 2015)
